Compounds with a hit are over-represented: about 4.2% of the library has one in this group of screens.
GalR3 antag – GalR3 antagonists in HEK293 cells, primary screen, cell-based, fluorescence readout | inhibition, % at 3 µM | HEK293 GalR3-CNG cAMP membrane potential fluorescence; galR3 body fused to GalR1 C-terminus | Galanin receptor type 3 (Homo sapiens), O60755 | actives 0.44% (n = 360,000);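 active = inhibition above the screen-wide average plus 3 SD, cut at about 13% in these data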;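 also: forskolin and galanin both at EC90 stimulate the cells; cAMP rise reported by CNG channel membrane potential dye signal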
Target sequence (O60755 1-299 limits assumed): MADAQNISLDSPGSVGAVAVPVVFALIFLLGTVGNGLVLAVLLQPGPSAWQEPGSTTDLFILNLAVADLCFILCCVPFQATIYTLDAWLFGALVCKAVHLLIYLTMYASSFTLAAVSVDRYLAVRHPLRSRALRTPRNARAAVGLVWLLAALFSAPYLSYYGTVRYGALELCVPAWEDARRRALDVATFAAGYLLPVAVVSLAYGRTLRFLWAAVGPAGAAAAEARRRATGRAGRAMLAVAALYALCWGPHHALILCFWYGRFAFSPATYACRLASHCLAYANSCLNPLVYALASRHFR
OX1R antag-1 – OX1R (HCRTR1) antagonists, primary screen, fluorescence, CHO/OX1R cells, Fluo-8 calcium, orexin A | Orexin/Hypocretin receptor type 1 (Homo sapiens), O43613 | Fluo-8 calcium fluorescence | inhibition, % at 5 µM | actives 0.43% (n = 330,000);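 active = inhibition above its plate's threshold, mean inhibition of all tested compounds on the plate plus 3 SD, cut at about 37% in these data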
Target sequence (O43613 whole entry, looked up): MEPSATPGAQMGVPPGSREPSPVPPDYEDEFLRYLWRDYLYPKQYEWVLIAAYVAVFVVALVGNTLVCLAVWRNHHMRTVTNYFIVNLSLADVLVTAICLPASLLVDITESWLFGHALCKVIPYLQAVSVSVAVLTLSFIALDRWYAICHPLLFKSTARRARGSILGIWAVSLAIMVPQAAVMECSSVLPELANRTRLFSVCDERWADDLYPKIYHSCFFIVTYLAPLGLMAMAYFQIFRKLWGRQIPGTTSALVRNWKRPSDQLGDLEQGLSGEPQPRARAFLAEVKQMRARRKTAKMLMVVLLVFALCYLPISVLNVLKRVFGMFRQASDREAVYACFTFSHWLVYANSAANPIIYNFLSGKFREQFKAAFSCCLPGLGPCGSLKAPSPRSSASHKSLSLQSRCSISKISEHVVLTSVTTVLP
CHO parental Ca – ATP-evoked calcium signal inhibitors, parental CHO, primary screen, counter-screen for OX1R antagonist project, cell-based, fluorescence, Fluo-8 calcium dye | actives 0.63% (n = 330,000) | parental CHO-K1, ATP-induced calcium, Fluo-8 fluorescence | inhibition, % at 5.6 µM;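 active = inhibition above that plate's mean sample inhibition plus 3 SD, cut at about 26% in these data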
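Assay system: parental CHO cells; Read-out basis: percent inhibition of ATP-evoked calcium rise, normalized to controls; Benchmarks: ATP and no-ATP DMSO wells; Compound dosing: single nominal dose of 5.6 µM per compound; Signal: Fluo-8 calcium dye fluorescence; Also added: ATP as calcium-mobilizing challenge; Repeats: singlicate.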
OX1R antag-2 – antagonists of human orexin 1 receptor (OX1R) | OX1R-expressing cells, FRET antagonist read-out | inhibition, % at 6.6 µM | actives 1.8% (n = 330,000); in the data active = inhibition mostly above about 38%, no sharp cut-off; inactive = mostly below about 40%
TAAR1 ag – human TAAR1 agonists, primary screen, Fluo-8 calcium fluorescence, CHO RD-HGA16 cells; Trace amine-associated receptor 1 (Homo sapiens), Q96RJ0; vehicle wells 0%, saturating PEA agonist 100%; activation, % at 3 µM; actives 0.99% (n = 360,000); AID 624467, 2012;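 active = activation above the mean activation of all test compounds in the run plus 3 SD, cut at about 38% in these data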
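test system = CHO RD-HGA16 cells carrying human TAAR1 plus Gα16 | schedule = 17-24 h seeding, 75 min 37 °C dye, 30 min RT | compound dosing = 3 µM single concentration | control set = DMSO and PEA EC100 | replicates = n 1 | signal = Fluo-8 fluorescence, 5 s baseline then 140 s kinetic read | measure = percent activation vs PEA EC100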
TAAR1 antagonist – human TAAR1 antagonists, primary screen, Fluo-8 calcium fluorescence, CHO RD-HGA16 cells; actives 1.5% (n = 360,000); Trace amine-associated receptor 1 (Homo sapiens), Q96RJ0; inhibition, % at 3 µM; antagonist; AID 624466, 2012;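 active = inhibition above a per-plate cutoff, the mean inhibition of test compounds on that plate plus 3 SD, cut at about 49% in these data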
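Test system: hTAAR1-expressing CHO RD-HGA16 cells, Gα16-coupled; Probe or stimulus: EC80 β-phenethylamine stimulus; Compound dosing: single nominal final test compound concentration of 3 µM; Timing: 140 s kinetic read after compound, 140 s after agonist; Signal: Fluo-8 calcium-sensitive fluorescence; Measure: % inhibition of agonist calcium response; Controls: DMSO and EC80 PEA controls.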
Of the large screens only hits and unclear results are named; the others gave an inactive call; ! = not confirmed by another sample.

COc1ccc(N2C(=O)N3[C@H](c4ccc(Cl)cc4)[C@@H]4C(=O)N(C5CCCCC5)C(=O)[C@@H]4[C@]3(C)C2=O)cc1	none
c1ccc2c(c1)CCN(c1nc3ccccc3n3cnnc13)C2	OX1R antag-2 52.7
Cc1nnc(SCC(=O)c2ccc(Cl)cc2)n(N)c1=O	OX1R antag-2 50.4
C[C@H](NC(=O)c1ccc(Cl)c(S(=O)(=O)N2CCOCC2)c1)c1nc2ccccc2[nH]1	none
COc1ccc(S(=O)(=O)N(C)CC(=O)Nc2ccc(C(F)(F)F)cc2)cc1Cl	CHO parental Ca 32
CCCCNC(=O)C1CCCN1S(=O)(=O)c1cccc2nsnc12 (stereo unspecified)	none
Cc1cn2c(N)c(/C=C3\C=Nc4ccccc43)c(=O)nc2s1	OX1R antag-2 45.0
Oc1[nH]c2ccccc2c1N=Nc1ccc(F)cc1	none
N=c1oc2cc(O)ccc2cc1C(=O)Nc1ccccn1	OX1R antag-2 84 (no result: GalR3 antag, TAAR1 ag, TAAR1 antagonist)
COc1ccc(CCNC(=O)CC2(CC3=NS(=O)(=O)c4ccccc4N3)CCCC2)cc1OC	none
Cc1cc(C)cc(NC(=O)c2ccc(CSc3nnc(C)s3)cc2)c1	TAAR1 antagonist 66
CCOc1cc(C)c(S(=O)(=O)Nc2ccc3cn[nH]c3c2)cc1C	CHO parental Ca 48.3 (no result: GalR3 antag, TAAR1 ag, TAAR1 antagonist)
COc1ccc(/C(C)=N/NC(=O)CNC(=O)c2ccncc2)cc1	none
Cc1ccc(OCC(=O)NNC(=S)NC(=O)C2CCCCC2)c(C)c1	none (no result: GalR3 antag, TAAR1 ag, TAAR1 antagonist)
Cc1ccccc1OCC(=O)Nc1ccc2c(c1)C(=O)N(CCC(=O)O)C2=O	none
Cc1cccn2c(=O)c3cc(C(=O)NC4CCCC4)sc3nc12	OX1R antag-2 55
CCOC(=O)c1ccc(NC(=O)c2ccc(NC(=O)c3ccccc3)cc2)cc1	none
CCC(C)Sc1cccc(-c2nc3cc(C)ccn3c2NCc2ccccc2)c1 (stereo unspecified)	TAAR1 antagonist 77!
COc1ccccc1NC(=O)CCS(=O)(=O)c1ccccc1	none
O=C(Nc1nc2c(Cl)cccc2s1)c1ccc([N+](=O)[O-])o1	none
O=C(O)COCC(=O)N1CCN(c2cc(C(F)(F)F)nc3ccccc23)CC1	none
COc1ccc(CNC(=O)COC(=O)c2cc(-c3cccs3)nc3ccccc23)cc1OC	OX1R antag-2 48
Cc1ccccc1-n1nc2c(c1NC(=O)c1cc3ccccc3oc1=O)CS(=O)C2 (stereo unspecified)	OX1R antag-2 45.7 (no result: GalR3 antag, TAAR1 ag, TAAR1 antagonist)
Cc1cc(C)nc(NC2=N[C@@H]3CCCC[C@H]3N2C(=O)Nc2cc(Cl)cc(Cl)c2)n1	none (no result: OX1R antag-1, CHO parental Ca, OX1R antag-2)
O=S(=O)(c1ccc(SCCOc2ccc(Cl)cc2)nc1)N1CCCC1	CHO parental Ca 30
c1ccc(CNc2ncnc3sccc23)cc1	none
Cc1cc(C(=O)CN2C(=O)C(=O)N(Cc3ccccc3)C2=O)c(C)n1CC1COc2ccccc2O1 (stereo unspecified)	none
CCOc1ccc(N(CC(=O)Nc2ccccc2C(=O)NCc2ccco2)S(C)(=O)=O)cc1	none
Cc1nc(OCc2ccccc2)c2ccccc2n1	none
Cc1nc2c(-c3ccc(Cl)cc3)cnn2c(N)c1-c1ccc(F)cc1	none
O=C1c2ccccc2C(=O)c2c(NCCCN(CCO)CCO)cccc21	none (no result: OX1R antag-1, CHO parental Ca, OX1R antag-2)
O=C(NCCN1CCN(c2cccc(Cl)c2)CC1)Nc1ccccc1	none
c1csc(-c2nc3ccccn3c2NC2CCCCC2)c1	none
NC(=O)N/N=C/c1cn(-c2ccccc2)nc1-c1cccs1	none
O=C(Nc1cccc(Cl)c1)Nc1cccc(Cl)c1	OX1R antag-1 38.6, CHO parental Ca 74.0, OX1R antag-2 92.3
CC(C)N(Cc1ccccc1)C(=O)CN1c2cccc3cccc(c23)S1(=O)=O	OX1R antag-2 38.9
CC(C)(C)n1nc2c(c1NC(=O)Cc1ccc(Cl)cc1)CS(=O)(=O)C2	none
COc1ccc(/C=N/Nc2nnc(C)n2N)cc1OC(C)=O	OX1R antag-2 56
Cc1cc(C)cc(NS(=O)(=O)c2c(C)[nH]c(=O)[nH]c2=O)c1	none (no result: OX1R antag-1, CHO parental Ca, OX1R antag-2)
COc1cc(/C=C/c2ccc3cccc(O)c3n2)c(Br)cc1O	CHO parental Ca 45
CCN(C(=O)COC(=O)CCCN1C(=O)c2cccc3cccc(c23)C1=O)C1CCS(=O)(=O)C1 (stereo unspecified)	OX1R antag-2 53
COc1ccc(CNC(=O)O[C@H]2CN(C(=O)OC(C)C)N(C(=O)OC(C)C)[C@@H]3CN(S(=O)(=O)c4ccc(C)cc4)C[C@]23O)cc1OC	none (no result: OX1R antag-1, CHO parental Ca, OX1R antag-2)
O=C1c2ccccc2S(=O)(=O)c2cc(C(=O)N3CCC(O)CC3)ccc21	OX1R antag-2 75.4
O=C(NCC1CCCO1)c1onc(CSc2ccccc2)c1C(=O)O (stereo unspecified)	none
CCCCNc1ccc2c(c1)OC[C@H](CC(C)C)NS2(=O)=O	none (no result: OX1R antag-1, CHO parental Ca, OX1R antag-2)
c1csc(-c2nc(-c3ccc(-c4ccon4)s3)no2)c1	OX1R antag-2 39.5
O=C(Nc1ccc(N2CCOCC2)c(Cl)c1)c1ccc(Br)o1	TAAR1 antagonist 60
OC(c1ccc(F)c(F)c1)c1nc(-c2ccncc2)cs1 (stereo unspecified)	none (no result: OX1R antag-1, CHO parental Ca, OX1R antag-2)
O=C(Nc1ncccn1)c1ccc(Cl)c([N+](=O)[O-])c1	OX1R antag-2 26
Cc1ccccc1NC1=C/C(=N\S(=O)(=O)c2cccs2)c2ccccc2C1=O	none
COc1ccccc1NC(=O)Nc1ccc(Cl)c(S(=O)(=O)Nc2ccccc2OC)c1	none
COc1cccc(C(=O)NCC(=O)N/N=C/c2cn[nH]c2-c2ccccc2)c1	none
Cc1oc(-c2ccccc2Cl)nc1CS(=O)CC(=O)NCCc1ccccc1 (stereo unspecified)	TAAR1 ag 38

Screening data: PubChem BioAssay, The Scripps Research Institute Molecular Screening Center
